≈ marks a conversion by molar mass, not a printed value.
Experiments:
Streptococcus mutans = experiment: Antibacterial activity against Streptococcus mutans 3289 after 24 hrs by two-fold serial dilution method; type: functional; settings: Streptococcus mutans, 3289, 24 h
Pseudomonas aeruginosa = experiment: Antibacterial activity against Pseudomonas aeruginosa 2742 after 24 hrs by two-fold serial dilution method; type: functional; settings: Pseudomonas aeruginosa, 2742, 24 h
Outline: (§1)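 Bacteria grown to mid-log phase in Mueller-Hinton broth, diluted 1000-fold, and inoculated at 10^5 CFU/mL. Compounds were dissolved in DMSO (final ≤0.05%) and two-fold serially diluted. MIC was the lowest concentration giving complete growth inhibition after 24 h at 37 °C, with growth read as absorbance at 650 nm. Each experiment was run three times.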

Staphylococcus aureus [1] = experiment: Antibacterial activity against quinolone-resistant Staphylococcus aureus isolate CCARM 3505 after 24 hrs by two-fold serial dilution method; type: functional; settings: isolate CCARM 3505, 24 h
Outline: (§2)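 Broth microdilution MIC. Bacteria were grown to mid-log phase in Mueller-Hinton broth, diluted 1000-fold, and inoculated at 10^5 CFU/mL. Compounds in DMSO (final ≤0.05%) were tested as two-fold serial dilutions from 64 to 0.25. Plates were incubated 24 h at 37 °C and growth read as absorbance at 650 nm. MIC = concentration completely inhibiting growth. Experiments were run three times.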

Staphylococcus aureus [2] = experiment: Antibacterial activity against methicillin-resistant Staphylococcus aureus isolate CCARM 3167 after 24 hrs by two-fold serial dilution method; type: functional; settings: isolate CCARM 3167, 24 h
Candida albicans = experiment: Antifungal activity against Candida albicans 7535 after 24 hrs by two-fold serial dilution method; type: functional; settings: Candida albicans, 7535, 24 h
Escherichia coli [3] = experiment: Antibacterial activity against Escherichia coli 1924 after 24 hrs by two-fold serial dilution method; type: functional; settings: Escherichia coli, 1924, 24 h; outline: as §1
Staphylococcus aureus [4] = experiment: Antibacterial activity against Staphylococcus aureus 4220 after 24 hrs by two-fold serial dilution method; type: functional; settings: RN4220, 24 h; outline: as §2
Salmonella typhimurium = experiment: Antibacterial activity against Salmonella typhimurium 2421 after 24 hrs by two-fold serial dilution method; type: functional, Salmonella enterica subsp. enterica serovar Typhimurium; settings: Salmonella enterica, 2421, 24 h; outline: as §1
[5] = target: Dihydrofolate reductase (Staphylococcus aureus) (UniProt P0A017); experiment: Inhibition of Staphylococcus aureus DHFR at 10 uM after 1.5 hrs by ELISA relative to control; settings: Staphylococcus aureus subsp. aureus RN4220
Dihydrofolate reductase (Staphylococcus aureus), sequence (P0A017 2-159 limits assumed): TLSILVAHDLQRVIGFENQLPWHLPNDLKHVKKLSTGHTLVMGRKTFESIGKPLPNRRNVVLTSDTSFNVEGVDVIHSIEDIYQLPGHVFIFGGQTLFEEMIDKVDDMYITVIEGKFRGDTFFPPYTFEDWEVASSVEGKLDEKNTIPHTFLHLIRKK

L02 = experiment: Cytotoxicity against human L02 cells assessed as growth inhibition after 24 hrs by MTT assay; type: cell-based; settings: L02, 24 h
Escherichia coli [6] = experiment: Potency index, ratio of gatifloxacin MIC to compound MIC for Escherichia coli 1924; type: functional
Staphylococcus aureus [7] = experiment: Potency index, ratio of gatifloxacin MIC to compound MIC for quinolone-resistant Staphylococcus aureus isolate CCARM 3505; type: functional
Escherichia coli [8] = experiment: Potency index, ratio of moxifloxacin MIC to compound MIC for Escherichia coli 1924; type: functional
Staphylococcus aureus [9] = experiment: Potency index, ratio of moxifloxacin MIC to compound MIC for quinolone-resistant Staphylococcus aureus isolate CCARM 3505; type: functional

## CN(C)C1=NC(c2ccc(OCc3ccccc3)cc2)N=C(N)N1 (centres undefined)
Streptococcus mutans
  MIC: 32 µg/mL (≈ 98.9 µM)
Pseudomonas aeruginosa
  MIC: > 64 µg/mL
Staphylococcus aureus [1]
  MIC: 32 µg/mL (≈ 98.9 µM)
Staphylococcus aureus [2]
  MIC: 32 µg/mL
Candida albicans
  MIC: 32 µg/mL (≈ 98.9 µM)
Escherichia coli [3]
  MIC: 32 µg/mL (≈ 98.9 µM)
Staphylococcus aureus [4]
  MIC: 64 µg/mL
Salmonella typhimurium
  MIC: > 64 µg/mL

## CN(C)C1=NC(c2ccc3cc(OCc4ccc(Cl)cc4Cl)ccc3c2)N=C(N)N1 (centres undefined)
[5]
  inhibition: 58%
L02
  IC50: 58.9 µM
Streptococcus mutans
  MIC: 1 µg/mL (≈ 2.26 µM)
Pseudomonas aeruginosa
  MIC: 64 µg/mL (≈ 145 µM)
Staphylococcus aureus [1]
  MIC: 0.5 µg/mL (≈ 1.13 µM)
Staphylococcus aureus [2]
  MIC: 2.27 µM
Escherichia coli [6]
  Ratio: 4
Candida albicans
  MIC: 1 µg/mL (≈ 2.26 µM)
Escherichia coli [3]
  MIC: 0.5 µg/mL (≈ 1.13 µM)
Staphylococcus aureus [7]
  Ratio: 16
Escherichia coli [8]
  Ratio: 4
Staphylococcus aureus [9]
  Ratio: 8
Staphylococcus aureus [4]
  MIC: 1.13 µM
Salmonella typhimurium
  MIC: 64 µg/mL (≈ 145 µM)

## COc1c(N2C[C@@H]3CCCN[C@@H]3C2)c(F)cc2c(=O)c(C(=O)O)cn(C3CC3)c12 [MOXIFLOXACIN]
Pseudomonas aeruginosa
  MIC: 0.5 µg/mL (≈ 1.25 µM)
Staphylococcus aureus [1]
  MIC: 1 µg/mL (≈ 2.49 µM)
Staphylococcus aureus [4]
  MIC: 4 µg/mL

## CN(C)C1=NC(c2ccc3cc(OCc4ccccc4)ccc3c2)N=C(N)N1 (centres undefined)
Streptococcus mutans
  MIC: 8 µg/mL (≈ 21.4 µM)
Pseudomonas aeruginosa
  MIC: > 64 µg/mL
Staphylococcus aureus [1]
  MIC: 8 µg/mL (≈ 21.4 µM)
Staphylococcus aureus [2]
  MIC: 8 µg/mL
Candida albicans
  MIC: 8 µg/mL (≈ 21.4 µM)
Escherichia coli [3]
  MIC: 8 µg/mL (≈ 21.4 µM)
Staphylococcus aureus [4]
  MIC: 16 µg/mL
Salmonella typhimurium
  MIC: > 64 µg/mL

## CN(C)C1=NC(c2ccc(OCC(=O)c3ccc(Br)cc3)cc2)N=C(N)N1 (centres undefined)
Streptococcus mutans
  MIC: 32 µg/mL (≈ 74.4 µM)
Pseudomonas aeruginosa
  MIC: > 64 µg/mL
Staphylococcus aureus [1]
  MIC: 64 µg/mL (≈ 149 µM)
Staphylococcus aureus [2]
  MIC: 32 µg/mL
Candida albicans
  MIC: 32 µg/mL (≈ 74.4 µM)
Escherichia coli [3]
  MIC: 64 µg/mL (≈ 149 µM)
Staphylococcus aureus [4]
  MIC: 32 µg/mL
Salmonella typhimurium
  MIC: > 64 µg/mL

## CN(C)C1=NC(c2ccc3cc(OCc4ccccc4F)ccc3c2)N=C(N)N1 (centres undefined)
Streptococcus mutans
  MIC: 4 µg/mL (≈ 10.2 µM)
Pseudomonas aeruginosa
  MIC: 64 µg/mL (≈ 163 µM)
Staphylococcus aureus [1]
  MIC: 4 µg/mL (≈ 10.2 µM)
Staphylococcus aureus [2]
  MIC: 2 µg/mL
Candida albicans
  MIC: 4 µg/mL (≈ 10.2 µM)
Escherichia coli [3]
  MIC: 4 µg/mL (≈ 10.2 µM)
Staphylococcus aureus [4]
  MIC: 2 µg/mL
Salmonella typhimurium
  MIC: 64 µg/mL (≈ 163 µM)

## CN(C)C1=NC(c2ccc3cc(OCc4ccc(Cl)cc4)ccc3c2)N=C(N)N1 (centres undefined)
Streptococcus mutans
  MIC: 1 µg/mL (≈ 2.45 µM)
Pseudomonas aeruginosa
  MIC: 64 µg/mL (≈ 157 µM)
Staphylococcus aureus [1]
  MIC: 1 µg/mL (≈ 2.45 µM)
Staphylococcus aureus [2]
  MIC: 1 µg/mL
Candida albicans
  MIC: 1 µg/mL (≈ 2.45 µM)
Escherichia coli [3]
  MIC: 1 µg/mL (≈ 2.45 µM)
Staphylococcus aureus [4]
  MIC: 1 µg/mL
Salmonella typhimurium
  MIC: 64 µg/mL (≈ 157 µM)

## CN(C)C1=NC(c2ccc3cc(OCC(=O)c4ccccc4)ccc3c2)N=C(N)N1 (centres undefined)
Streptococcus mutans
  MIC: 64 µg/mL (≈ 159 µM)
Pseudomonas aeruginosa
  MIC: > 64 µg/mL
Staphylococcus aureus [1]
  MIC: 32 µg/mL (≈ 79.7 µM)
Staphylococcus aureus [2]
  MIC: 32 µg/mL
Candida albicans
  MIC: 32 µg/mL (≈ 79.7 µM)
Escherichia coli [3]
  MIC: 64 µg/mL (≈ 159 µM)
Staphylococcus aureus [4]
  MIC: 32 µg/mL
Salmonella typhimurium
  MIC: > 64 µg/mL

## CN(C)C1=NC(c2ccc(/C=C/C(=O)c3ccccc3)cc2)N=C(N)N1 (centres undefined)
Streptococcus mutans
  MIC: 32 µg/mL (≈ 92.1 µM)
Pseudomonas aeruginosa
  MIC: > 64 µg/mL
Staphylococcus aureus [1]
  MIC: 32 µg/mL (≈ 92.1 µM)
Staphylococcus aureus [2]
  MIC: 32 µg/mL
Candida albicans
  MIC: 32 µg/mL (≈ 92.1 µM)
Escherichia coli [3]
  MIC: 64 µg/mL (≈ 184 µM)
Staphylococcus aureus [4]
  MIC: 32 µg/mL
Salmonella typhimurium
  MIC: > 64 µg/mL

## CN(C)C1=NC(c2ccc(/C=C/C(=O)c3ccc(Br)cc3)cc2)N=C(N)N1 (centres undefined)
Streptococcus mutans
  MIC: 16 µg/mL (≈ 37.5 µM)
Pseudomonas aeruginosa
  MIC: > 64 µg/mL
Staphylococcus aureus [1]
  MIC: 8 µg/mL (≈ 18.8 µM)
Staphylococcus aureus [2]
  MIC: 8 µg/mL
Candida albicans
  MIC: 16 µg/mL (≈ 37.5 µM)
Escherichia coli [3]
  MIC: 16 µg/mL (≈ 37.5 µM)
Staphylococcus aureus [4]
  MIC: 16 µg/mL
Salmonella typhimurium
  MIC: > 64 µg/mL

## CN(C)C1=NC(c2ccc(/C=C/C(=O)c3ccc(F)cc3)cc2)N=C(N)N1 (centres undefined)
Streptococcus mutans
  MIC: 16 µg/mL (≈ 43.8 µM)
Pseudomonas aeruginosa
  MIC: > 64 µg/mL
Staphylococcus aureus [1]
  MIC: 32 µg/mL (≈ 87.6 µM)
Staphylococcus aureus [2]
  MIC: 32 µg/mL
Candida albicans
  MIC: 32 µg/mL (≈ 87.6 µM)
Escherichia coli [3]
  MIC: 32 µg/mL (≈ 87.6 µM)
Staphylococcus aureus [4]
  MIC: 32 µg/mL
Salmonella typhimurium
  MIC: > 64 µg/mL

## COc1c(N2CCNC(C)C2)c(F)cc2c(=O)c(C(=O)O)cn(C3CC3)c12 (centres undefined) [GATIFLOXACIN]
Streptococcus mutans
  MIC: 0.25 µg/mL (≈ 0.666 µM)
Pseudomonas aeruginosa
  MIC: 1 µg/mL (≈ 2.66 µM)
Staphylococcus aureus [1]
  MIC: 8 µg/mL (≈ 21.3 µM)
Staphylococcus aureus [2]
  MIC: 2 µg/mL
Candida albicans
  MIC: 0.5 µg/mL (≈ 1.33 µM)
Escherichia coli [3]
  MIC: 2 µg/mL (≈ 5.33 µM)
Staphylococcus aureus [4]
  MIC: 0.25 µg/mL

## CN(C)C1=NC(c2ccc(OCc3ccc(F)cc3)cc2)N=C(N)N1 (centres undefined)
Streptococcus mutans
  MIC: 64 µg/mL (≈ 187 µM)
Pseudomonas aeruginosa
  MIC: > 64 µg/mL
Staphylococcus aureus [1]
  MIC: 64 µg/mL (≈ 187 µM)
Staphylococcus aureus [2]
  MIC: 32 µg/mL
Candida albicans
  MIC: 64 µg/mL (≈ 187 µM)
Escherichia coli [3]
  MIC: 64 µg/mL (≈ 187 µM)
Staphylococcus aureus [4]
  MIC: 64 µg/mL
Salmonella typhimurium
  MIC: > 64 µg/mL
